JMJD2C inh = human JMJD2C demethylase inhibition. Q9H3R0. GST-JMJD2C(1-420) H3K9me3 demethylation, DELFIA europium. inhibition, % at 2.35 µM. 330,000 tested, 0.069% active;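 active = more than half of a compound's replicate wells show inhibition beyond 50%, single wells judged on their own value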;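 also: signal counts dimethyl H3K9 product captured on neutravidin plate; 0% = median of DMSO wells and 100% = 0.3 times that DMSO median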
T cell modulator = modulates CD8 T cell binding to vesicles | 330,000 tested, 0.068% active | 2C CD8+ T cell-vesicle binding, flow cytometry; stronger effect = lower value | response (vesicle binding), % at 7 µM | AID 2052;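 active = response, share of CD8 T cells binding vesicles, and their 90th percentile fluorescence all below set limits, cut at about 80% in these data, passing the limit was not always enough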;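 also: values below 100% mean blocked vesicle binding to the CD8+ T cells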
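material = purified 2C TCR transgenic mouse naive CD8+ T cells | controls = Unloaded micro-vesicles (low), QL9 vesicles with 0.7% DMSO (high) | detection = cytometric PE anti-B7-1 and Alexa647 anti-CD8 signals after 1% paraformaldehyde fixation | incubation = binding step 1.5 h, 37 °C, antibody labelling 20 min, ice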
PP1 counter = counter-screen for PP5 inhibitors: inhibitors of human PP1-alpha; P62136; purified PP1alpha, OMFP fluorescence; inhibition, % at 6.7 µM; 320,000 tested, 0.9% active; AID 2235;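 active = inhibition above the mean inhibition of all tested compounds plus 3 SD, computed separately for each screening campaign, cut at about 15% in these data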
Target sequence (P62136 whole entry, looked up): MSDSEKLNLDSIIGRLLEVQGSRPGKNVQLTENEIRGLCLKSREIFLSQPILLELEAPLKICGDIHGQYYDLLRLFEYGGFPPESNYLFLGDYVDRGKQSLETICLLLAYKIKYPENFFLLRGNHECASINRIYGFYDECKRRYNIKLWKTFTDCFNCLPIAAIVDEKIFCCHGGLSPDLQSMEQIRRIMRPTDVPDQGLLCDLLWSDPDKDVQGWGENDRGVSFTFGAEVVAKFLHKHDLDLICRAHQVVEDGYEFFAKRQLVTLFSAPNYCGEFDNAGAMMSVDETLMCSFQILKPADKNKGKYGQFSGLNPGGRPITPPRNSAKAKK
PP5 primary = inhibitors of human protein phosphatase 5 (PP5); inhibition, % at 6.7 µM; 320,000 tested, 0.18% active; AID 1987; purified PP5c, OMFP substrate fluorescence; P53041;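 active = inhibition above the campaign's mean inhibition across all tested compounds plus 3 SD, cut at about 9.5% in these data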;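 also: 0% = DMSO only and 100% = 100 µM cantharidin control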
HTR2A ag = agonists of mouse serotonin 5-HT2A receptor (HTR2A). activation, % at 7.6 µM. CHO-K1 mHTR2A beta-arrestin complementation, luminescence; percent of 30 µM serotonin response. P35363. 360,000 tested, 0.66% active. AID 624169;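 active = activation above a run cutoff, the mean activation of all tested compounds plus 3 SD, cut at about 14% in these data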;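 also: 0% = plate median of compound wells and 100% = 30 µM serotonin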
MOR ag counter = counter-screen for mouse HTR2A agonists: human mu opioid receptor agonists; shares compounds with HTR2A ag; U2OS OPRM1 beta-arrestin PathHunter, luminescence; DMSO 0%, DAMGO 9.3 µM 100%; activation, % at 9.3 µM; 2,300 tested, 5.3% active; AID 624380;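 active = mean activation above the mean of DMSO-only wells plus 3 SD, cut at about 0.5% in these data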
m5-HT2A ag conf = confirmation of mouse HTR2A serotonin receptor agonists. shares compounds with HTR2A ag. CHO-K1 PathHunter beta-arrestin recruitment, luminescence; DMSO 0%, 30 µM serotonin 100%. activation, % at 7.6 µM. 2,300 tested, 19% active. AID 624381;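 active = mean activation across triplicates above the hit threshold derived in the original primary screen, cut at about 15% in these data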
The depositor's hits bear a star; i = inactive; . = no result given; ! = not confirmed by another sample. Shown are actives, neighbours in structure and some others; about 1.7% of the full set was active somewhere.

SMILES	JMJD2C inh	T cell modulator	PP1 counter	PP5 primary	HTR2A ag	MOR ag counter	m5-HT2A ag conf
O=S(=O)(c1ccccc1F)N1CCN(Cc2cc3c(cc2Br)OCCO3)CC1	3	275	5	2	2	.	.
COc1ccc(-n2nc(C(=O)NCC(=O)Nc3cccc(Cl)c3)c3ccccc3c2=O)cc1OC	-11	82	-11	-6	0	.	.
CCN(CCNC(=O)C1CCCN(S(=O)(=O)c2cnc[nH]2)C1)c1ccccc1 (configuration not stated)	-18	359	0	0	6	.	.
O=c1cc(-c2ccccc2Cl)oc2c([N+](=O)[O-])c(O)cc(O)c12	4	222	2	-2	2	.	.
Cc1ccc(Nc2cc(C)nn2-c2nc(C)cc(C)n2)cc1	0	159	14	3	1	.	.
O=C(NCC1OCCc2ccccc21)c1ccc(NC(=O)c2ccc(Cl)cc2Cl)cc1 (configuration not stated)	-4	212	-1	5	16*	0.8*	11
Oc1ccc(C2CNCCc3c2cc(O)c(O)c3Cl)cc1 (configuration not stated)	4	337	3	2	34*!	0	145*
CCN(C(=O)CSc1ccc2ccccc2c1)C1CCS(=O)(=O)C1 (configuration not stated)	-11	399	-4	3	16*	-1	0
O=C(CN1C(=O)NC(c2ccccc2)(c2ccccc2)C1=O)NCc1ccco1	-2	302	.	.	15*	0	4
Cc1ccc(C)c(N2CCN(S(=O)(=O)c3ccc4c(c3)CCN4C(=O)CCC(=O)O)CC2)c1	3	584	-4	1	9	.	.
CCOC(=O)c1ccc(NC(=O)C23CCC(C)(C(=O)O2)C3(C)C)cc1 (configuration not stated)	i	582	-5	-2	18*	-1	-4
CCOc1ccc2oc(-c3ccccc3)c(C(=O)N(C)C)c2c1	5	337	1	6	-4	.	.
CCOc1ccc(/C=C\c2nc(O)c([N+](=O)[O-])c(=O)[nH]2)cc1OCC	-17	870	-1	1	15*	-1	-3
O=C(Nc1nn[nH]n1)c1cccc([N+](=O)[O-])c1	-3	161	1	-1	0	.	.
CCCCN(C(=O)CC1CCCCC1)c1c(N)n(CCCC)c(=O)[nH]c1=O	.	.	.	.	2	.	.
Cc1ccc2c(c1)C(c1ccccc1)N(C(=O)c1ccc(Br)o1)CC(=O)N2 (configuration not stated)	1	547	3	2	19*	0	-3
CC(C)(C)c1ccccc1OCC(=O)Nc1ncn[nH]1	-6	168	9	5	-8	.	.
C(=C\c1ccccc1)/CN1CCN(C(c2nnnn2-c2ccc3c(c2)OCCO3)C2CC2)CC1 (configuration not stated)	.	.	.	.	15*	-1	51*
COc1ccc(C2=CC(=O)C[C@H](CN3C(=O)c4ccccc4C3=O)N(C(=O)OC(C)(C)C)O2)cc1	.	.	.	.	15*	-1	-5
COC(=O)C1=C(C)N=C2SCCC(=O)N2C1c1ccc(C(=O)OC)cc1 (configuration not stated)	-2	255	-1	-1	0	.	.
Cn1nnnc1N=N/C(=N/Nc1ccccc1)c1ccccc1	-19	265	0	2	16*	0	-4
COc1ccc(CCNC(=O)c2ccc(Cl)cc2)cc1OC	-2	301	-4	0	6	.	.
Cc1cc(NC(=O)c2cc([N+](=O)[O-])ccc2Cl)no1	-10	126	-5	0	17*	0	-2
O=C(N[C@H](CO)c1ccccc1)[C@H]1O[C@@H](n2ccc(=O)[nH]c2=O)[C@H](O)[C@@H]1O	.	.	.	.	15*	-1	0
CCN(CC)S(=O)(=O)c1cccc(NC2=NCCCCC2)c1	-7	109	-5	3	4	.	.
Cc1cc(NN)nc(NS(=O)(=O)c2ccccc2)n1	-20	315	4	5	2	.	.

Source: PubChem BioAssay
